# Test results as given in ChEMBL document CHEMBL1158563, “Identification of benzimidazole-based inhibitors of the mitogen activated kinase-5 signaling pathway” (2010).
# Columns and labels:
# [1] = target: T1, Dual specificity mitogen-activated protein kinase kinase 5 (Homo sapiens) (UniProt Q13163); assay: Inhibition of EGF-induced MEK5-mediated ERK5 phosphorylation in human HEK293 cells at 10 uM treated after 30 mins EGF challenge measured after 30 mins by Western blot analysis relative to control; format: cell-based; design: scale not given: the % may be the effect or the level left
# T1 sequence (whole entry): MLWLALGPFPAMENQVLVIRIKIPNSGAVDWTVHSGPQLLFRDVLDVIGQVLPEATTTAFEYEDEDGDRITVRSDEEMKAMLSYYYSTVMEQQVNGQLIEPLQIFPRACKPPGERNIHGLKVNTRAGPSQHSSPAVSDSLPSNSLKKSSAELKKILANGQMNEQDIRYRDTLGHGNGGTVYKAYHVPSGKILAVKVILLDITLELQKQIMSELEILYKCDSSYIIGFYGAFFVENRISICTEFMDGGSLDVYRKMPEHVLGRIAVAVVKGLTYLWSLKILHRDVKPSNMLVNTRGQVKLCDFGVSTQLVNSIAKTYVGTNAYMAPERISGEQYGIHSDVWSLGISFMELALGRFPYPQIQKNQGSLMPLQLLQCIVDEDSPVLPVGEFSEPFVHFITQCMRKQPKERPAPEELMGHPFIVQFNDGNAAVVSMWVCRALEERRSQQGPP
# Summary of the method: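 HEK293 cells were grown in medium with 10% heat-inactivated FBS and 0.5% penicillin/streptomycin at 37 °C, 5% CO2. They were stimulated with 50 ng/mL EGF, then given 10 µM compound (final) 30 min later, and lysed 30 min after that in 1% Triton buffer. 60 µg protein was run on 10% SDS gels and blotted for pERK1/2 (1:1000) or pERK5 (1:500).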
# CCRF-CEM = assay: Cytotoxicity against human CCRF-CEM cells at 10 uM assessed as cell growth relative to control; format: functional; conditions: read-out: Activity
# HL-60(TB) = assay: Cytotoxicity against human HL-60(TB) cells at 10 uM assessed as cell growth relative to control; format: functional; conditions: read-out: Activity
# K562 = assay: Cytotoxicity against human K562 cells at 10 uM assessed as cell growth relative to control; format: functional; conditions: read-out: Activity
# MOLT-4 = assay: Cytotoxicity against human MOLT4 cells at 10 uM assessed as cell growth relative to control; format: functional; conditions: read-out: Activity
# [2] = Cytotoxicity against human […] cells at 10 uM assessed as cell growth relative to control; format: functional; conditions: read-out: Activity
# SR = assay: Cytotoxicity against human SR cells at 10 uM assessed as cell growth relative to control; format: functional; conditions: read-out: Activity
# A549 = assay: Cytotoxicity against human A549 cells at 10 uM assessed as cell growth relative to control; format: functional; conditions: read-out: Activity
# EKVX = assay: Cytotoxicity against human EKVX cells at 10 uM assessed as cell growth relative to control; format: functional; conditions: read-out: Activity
# HOP-62 = assay: Cytotoxicity against human HOP62 cells at 10 uM assessed as cell growth relative to control; format: functional; conditions: read-out: Activity
# HOP-92 = assay: Cytotoxicity against human HOP92 cells at 10 uM assessed as cell growth relative to control; format: functional; conditions: read-out: Activity
# NCI-H226 = assay: Cytotoxicity against human NCI-H226 cells at 10 uM assessed as cell growth relative to control; format: functional; conditions: read-out: Activity
# NCI-H23 = assay: Cytotoxicity against human NCI-H23 cells at 10 uM assessed as cell growth relative to control; format: functional; conditions: read-out: Activity
# NCI-H322M = assay: Cytotoxicity against human NCI-H322M cells at 10 uM assessed as cell growth relative to control; format: functional; conditions: read-out: Activity
# NCI-H460 = assay: Cytotoxicity against human NCI-H460 cells at 10 uM assessed as cell growth relative to control; format: functional; conditions: read-out: Activity
# NCI-H522 = assay: Cytotoxicity against human NCI-H522 cells at 10 uM assessed as cell growth relative to control; format: functional; conditions: read-out: Activity
# COLO 205 = assay: Cytotoxicity against human COLO205 cells at 10 uM assessed as cell growth relative to control; format: functional; conditions: read-out: Activity
# HCC 2998 = assay: Cytotoxicity against human HCC2998 cells at 10 uM assessed as cell growth relative to control; format: functional; conditions: read-out: Activity
# HCT-116 = assay: Cytotoxicity against human HCT116 cells at 10 uM assessed as cell growth relative to control; format: functional; conditions: read-out: Activity
# HCT-15 = assay: Cytotoxicity against human HCT15 cells at 10 uM assessed as cell growth relative to control; format: functional; conditions: read-out: Activity
# HT-29 = assay: Cytotoxicity against human HT-29 cells at 10 uM assessed as cell growth relative to control; format: functional; conditions: read-out: Activity
# KM12 = assay: Cytotoxicity against human KM12 cells at 10 uM assessed as cell growth relative to control; format: functional; conditions: read-out: Activity
# SW-620 = assay: Cytotoxicity against human SW620 cells at 10 uM assessed as cell growth relative to control; format: functional; conditions: read-out: Activity
# SF-268 = assay: Cytotoxicity against human SF268 cells at 10 uM assessed as cell growth relative to control; format: functional; conditions: read-out: Activity
# SF-295 = assay: Cytotoxicity against human SF295 cells at 10 uM assessed as cell growth relative to control; format: functional; conditions: read-out: Activity
# SF-539 = assay: Cytotoxicity against human SF539 cells at 10 uM assessed as cell growth relative to control; format: functional; conditions: read-out: Activity
# SNB-19 = assay: Cytotoxicity against human SNB19 cells at 10 uM assessed as cell growth relative to control; format: functional; conditions: read-out: Activity
# SNB-75 = assay: Cytotoxicity against human SNB75 cells at 10 uM assessed as cell growth relative to control; format: functional; conditions: read-out: Activity
# U-251 = assay: Cytotoxicity against human U251 cells at 10 uM assessed as cell growth relative to control; format: functional; conditions: read-out: Activity
# LOX IMVI = assay: Cytotoxicity against human LOXIMVI cells at 10 uM assessed as cell growth relative to control; format: functional; conditions: read-out: Activity
# Malme-3M = assay: Cytotoxicity against human MALME-3M cells at 10 uM assessed as cell growth relative to control; format: functional; conditions: read-out: Activity
# M14 = assay: Cytotoxicity against human M14 cells at 10 uM assessed as cell growth relative to control; format: functional; conditions: read-out: Activity
# MDA-MB-435 = assay: Cytotoxicity against human MDA-MB-435 cells at 10 uM assessed as cell growth relative to control; format: functional; conditions: read-out: Activity
# SK-MEL-2 = assay: Cytotoxicity against human SK-MEL-2 cells at 10 uM assessed as cell growth relative to control; format: functional; conditions: read-out: Activity
# SK-MEL-28 = assay: Cytotoxicity against human SK-MEL-28 cells at 10 uM assessed as cell growth relative to control; format: functional; conditions: read-out: Activity
# SK-MEL-5 = assay: Cytotoxicity against human SK-MEL-5 cells at 10 uM assessed as cell growth relative to control; format: functional; conditions: read-out: Activity
# UACC-257 = assay: Cytotoxicity against human UACC257 cells at 10 uM assessed as cell growth relative to control; format: functional; conditions: read-out: Activity
# UACC-62 = assay: Cytotoxicity against human UACC62 cells at 10 uM assessed as cell growth relative to control; format: functional; conditions: read-out: Activity
# IGROV-1 = assay: Cytotoxicity against human IGROV1 cells at 10 uM assessed as cell growth relative to control; format: functional; conditions: read-out: Activity
# OVCAR-3 = assay: Cytotoxicity against human OVCAR-3 cells at 10 uM assessed as cell growth relative to control; format: functional; conditions: read-out: Activity
# OVCAR-4 = assay: Cytotoxicity against human OVCAR4 cells at 10 uM assessed as cell growth relative to control; format: functional; conditions: read-out: Activity
# OVCAR-5 = assay: Cytotoxicity against human OVCAR5 cells at 10 uM assessed as cell growth relative to control; format: functional; conditions: read-out: Activity
# OVCAR-8 = assay: Cytotoxicity against human OVCAR8 cells at 10 uM assessed as cell growth relative to control; format: functional; conditions: read-out: Activity
# SK-OV-3 = assay: Cytotoxicity against human SKOV3 cells at 10 uM assessed as cell growth relative to control; format: functional; conditions: read-out: Activity
# 786-0 = assay: Cytotoxicity against human 786-0 cells at 10 uM assessed as cell growth relative to control; format: functional; conditions: read-out: Activity
# A498 = assay: Cytotoxicity against human A498 cells at 10 uM assessed as cell growth relative to control; format: functional; conditions: read-out: Activity
# ACHN = assay: Cytotoxicity against human ACHN cells at 10 uM assessed as cell growth relative to control; format: functional; conditions: read-out: Activity
# CAKI-1 = assay: Cytotoxicity against human Caki1 cells at 10 uM assessed as cell growth relative to control; format: functional; conditions: read-out: Activity
# RXF 393 = assay: Cytotoxicity against human RXF393 cells at 10 uM assessed as cell growth relative to control; format: functional; conditions: read-out: Activity
# SN12C = assay: Cytotoxicity against human SN12C cells at 10 uM assessed as cell growth relative to control; format: functional; conditions: read-out: Activity
# TK-10 = assay: Cytotoxicity against human TK10 cells at 10 uM assessed as cell growth relative to control; format: functional; conditions: read-out: Activity
# UO-31 = assay: Cytotoxicity against human UO31 cells at 10 uM assessed as cell growth relative to control; format: functional; conditions: read-out: Activity
# DU-145 = assay: Cytotoxicity against human DU145 cells at 10 uM assessed as cell growth relative to control; format: functional; conditions: read-out: Activity
# MCF7 = assay: Cytotoxicity against human MCF7 cells at 10 uM assessed as cell growth relative to control; format: functional; conditions: read-out: Activity
# MDA-MB-231 = assay: Cytotoxicity against human MDA-MB-231 cells at 10 uM assessed as cell growth relative to control; format: functional; conditions: read-out: Activity
# [3] = Cytotoxicity against human Hs 578T cells at 10 uM assessed as cell growth relative to control; format: functional; conditions: read-out: Activity
# BT-549 = assay: Cytotoxicity against human BT549 cells at 10 uM assessed as cell growth relative to control; format: functional; conditions: read-out: Activity
# T47D = assay: Cytotoxicity against human T47D cells at 10 uM assessed as cell growth relative to control; format: functional; conditions: read-out: Activity
# MDA-MB-468 = assay: Cytotoxicity against human MDA-MB-468 cells at 10 uM assessed as cell growth relative to control; format: functional; conditions: read-out: Activity
# NCI/ADR-RES = assay: Cytotoxicity against human NCI/ADR-RES cells at 10 uM assessed as cell growth relative to control; format: functional; conditions: read-out: Activity
structure (smiles),measurement,setting,value
CCC(CO)Oc1cc(NCc2ccccc2)c2ncn(C3CCCC3)c2c1 (configuration not stated),Activity,[1],132%
c1ccc(CNc2cc(Cc3ccccc3)cc3c2ncn3C2CCCC2)cc1,Activity,[1],78%
COc1cc(NCc2ccccc2)c2ncn(Cc3ccccc3)c2c1,Activity,[1],136%
COc1cc(NCc2ccccc2)c2ncn(C(C)C)c2c1,growth at 10 µM,CCRF-CEM,93.9%
same,growth at 10 µM,HL-60(TB),50.3%
same,growth at 10 µM,K562,64.2%
same,growth at 10 µM,MOLT-4,78.7%
same,growth at 10 µM,[2],71.5%
same,growth at 10 µM,SR,51.7%
same,growth at 10 µM,A549,110%
same,growth at 10 µM,EKVX,93.9%
same,growth at 10 µM,HOP-62,101%
same,growth at 10 µM,HOP-92,84.5%
same,growth at 10 µM,NCI-H226,97.1%
same,growth at 10 µM,NCI-H23,91.1%
same,growth at 10 µM,NCI-H322M,115%
same,growth at 10 µM,NCI-H460,107%
same,growth at 10 µM,NCI-H522,87%
same,growth at 10 µM,COLO 205,118%
same,growth at 10 µM,HCC 2998,104%
same,growth at 10 µM,HCT-116,103%
same,growth at 10 µM,HCT-15,97.9%
same,growth at 10 µM,HT-29,109%
same,growth at 10 µM,KM12,104%
same,growth at 10 µM,SW-620,146%
same,growth at 10 µM,SF-268,125%
same,growth at 10 µM,SF-295,138%
same,growth at 10 µM,SF-539,96.2%
same,growth at 10 µM,SNB-19,90.7%
same,growth at 10 µM,SNB-75,92.3%
same,growth at 10 µM,U-251,103%
same,growth at 10 µM,LOX IMVI,115%
same,growth at 10 µM,Malme-3M,49.2%
same,growth at 10 µM,M14,109%
same,growth at 10 µM,MDA-MB-435,122%
same,growth at 10 µM,SK-MEL-2,91.6%
same,growth at 10 µM,SK-MEL-28,125%
same,growth at 10 µM,SK-MEL-5,122%
same,growth at 10 µM,UACC-257,105%
same,growth at 10 µM,UACC-62,97.3%
same,growth at 10 µM,IGROV-1,92.5%
same,growth at 10 µM,OVCAR-3,103%
same,growth at 10 µM,OVCAR-4,80.6%
same,growth at 10 µM,OVCAR-5,97.2%
same,growth at 10 µM,OVCAR-8,98.7%
same,growth at 10 µM,SK-OV-3,110%
same,growth at 10 µM,786-0,96.8%
same,growth at 10 µM,A498,106%
same,growth at 10 µM,ACHN,105%
same,growth at 10 µM,CAKI-1,97.2%
same,growth at 10 µM,RXF 393,91.2%
same,growth at 10 µM,SN12C,104%
same,growth at 10 µM,TK-10,136%
same,growth at 10 µM,UO-31,83.2%
same,growth at 10 µM,DU-145,136%
same,growth at 10 µM,MCF7,5.8%
same,growth at 10 µM,MDA-MB-231,111%
same,growth at 10 µM,[3],174%
same,growth at 10 µM,BT-549,55.6%
same,growth at 10 µM,T47D,80.1%
same,growth at 10 µM,MDA-MB-468,36.5%
same,growth at 10 µM,NCI/ADR-RES,96.5%
